Reference: ChEMBL document CHEMBL4359831, “Chemoproteomics of an Indole-Based Quinone Epoxide Identifies Druggable Vulnerabilities in Vancomycin-Resistant Staphylococcus aureus” (J Med Chem, 2019)
Converted amounts (≈) assume the structure as drawn. The source made the active and inactive calls. The calls are words filed in the database; no cut-off is given here.

Legend:
[1] = L-cysteine reactivity in pH 7.4 phosphate buffer assessed as compound remaining at 100 uM incubated for 1 hr by HPLC analysis
Staphylococcus aureus [2] = assay: Bactericidal activity against Staphylococcus aureus ATCC 29213 at 1 to 10 times MIC preincubated up to 24 hrs under shaking condition followed by bacterial plating on Tryptic Soy agar and measured after 18 to 20 hrs by time kill assay; format: functional, organism-based
Staphylococcus aureus [3] = assay: Antibacterial activity against vancomycin-resistant Staphylococcus aureus SA-HIP-14300 after 16 to 18 hrs by CLSI M07-A10 protocol based dilution method; format: functional
Staphylococcus aureus [4] = assay: Antibacterial activity against vancomycin-resistant Staphylococcus aureus SA-HIP-11983 after 16 to 18 hrs by CLSI M07-A10 protocol based dilution method; format: functional
Staphylococcus aureus [5] = assay: Antibacterial activity against vancomycin-resistant Staphylococcus aureus SA-HIP-15178 after 16 to 18 hrs by CLSI M07-A10 protocol based dilution method; format: functional
Staphylococcus aureus [6] = assay: Antibacterial activity against vancomycin-resistant Staphylococcus aureus 1002434 after 16 to 18 hrs by CLSI M07-A10 protocol based dilution method; format: functional
Escherichia coli = assay: Antibacterial activity against Escherichia coli ATCC 25922 after 16 to 18 hrs by CLSI M07-A10 protocol based dilution method; format: functional
Acinetobacter baumannii = assay: Antibacterial activity against Acinetobacter baumannii BAA-1605 after 16 to 18 hrs by CLSI M07-A10 protocol based dilution method; format: functional
[7] = Chemical reactivity assessed as thiolated-adduct formation at 25 uM using 4-nitrobenzyl thiol after 1 hr by HPLC analysis; format: physicochemical
Staphylococcus aureus [8] = assay: Binding affinity to Staphylococcus aureus ATCC 29213 DAPDC at 10 uM in presence of 9-(Pent-4-yn-1-yl)-1a,10a-dihydro-2H-oxireno[2',3':4,5]-benzo[1,2-a]carbazole-2,10(9H)-dione after 1 hr by biotin-azide fluorescence dependent LC-MS/MS-based ABPP assay
Outline: (§1)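 Competitive LC–MS/MS ABPP on S. aureus soluble proteome. Pretreatment 1 h with DMSO, compound (10 μM), comparator (10 μM) or iodoacetamide (10 mM). Chase with alkyne probe (10 μM, 1 h), then Cu-catalysed click with biotin-azide and LC–MS/MS. Targets were proteins at ratio ≤0.1 versus DMSO in the compound and IAM groups and ~1 in the comparator group.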

Staphylococcus aureus [9] = assay: Binding affinity to Staphylococcus aureus ATCC 29213 Methionine aminopeptidase at 10 uM in presence of 9-(Pent-4-yn-1-yl)-1a,10a-dihydro-2H-oxireno[2',3':4,5]-benzo[1,2-a]carbazole-2,10(9H)-dione after 1 hr by biotin-azide fluorescence dependent LC-MS/MS-based ABPP assay; outline: as §1
Staphylococcus aureus [10] = assay: Binding affinity to Staphylococcus aureus ATCC 29213 Heme peroxidase at 10 uM in presence of 9-(Pent-4-yn-1-yl)-1a,10a-dihydro-2H-oxireno[2',3':4,5]-benzo[1,2-a]carbazole-2,10(9H)-dione after 1 hr by biotin-azide fluorescence dependent LC-MS/MS-based ABPP assay; outline: as §1
Staphylococcus aureus [11] = assay: Binding affinity to Staphylococcus aureus ATCC 29213 MarR family transcriptional regulator at 10 uM in presence of 9-(Pent-4-yn-1-yl)-1a,10a-dihydro-2H-oxireno[2',3':4,5]-benzo[1,2-a]carbazole-2,10(9H)-dione after 1 hr by biotin-azide fluorescence dependent LC-MS/MS-based ABPP assay; outline: as §1
Staphylococcus aureus [12] = assay: Binding affinity to Staphylococcus aureus ATCC 29213 DNA polymerase III subunit beta at 10 uM in presence of 9-(Pent-4-yn-1-yl)-1a,10a-dihydro-2H-oxireno[2',3':4,5]-benzo[1,2-a]carbazole-2,10(9H)-dione after 1 hr by biotin-azide fluorescence dependent LC-MS/MS-based ABPP assay; outline: as §1
Staphylococcus aureus [13] = assay: Binding affinity to Staphylococcus aureus ATCC 29213 Hydroxyethylthiazole kinase at 10 uM in presence of 9-(Pent-4-yn-1-yl)-1a,10a-dihydro-2H-oxireno[2',3':4,5]-benzo[1,2-a]carbazole-2,10(9H)-dione after 1 hr by biotin-azide fluorescence dependent LC-MS/MS-based ABPP assay; outline: as §1
Staphylococcus aureus [14] = assay: Binding affinity to Staphylococcus aureus ATCC 29213 Catabolite control protein A at 10 uM in presence of 9-(Pent-4-yn-1-yl)-1a,10a-dihydro-2H-oxireno[2',3':4,5]-benzo[1,2-a]carbazole-2,10(9H)-dione after 1 hr by biotin-azide fluorescence dependent LC-MS/MS-based ABPP assay; outline: as §1
[15] = Cytotoxicity against African green monkey Vero cells after 72 hrs by MTT assay; format: cell-based; conditions: chlorocebus sabaeus

## CC(C)n1c2ccccc2c2ccc3c(c21)C(=O)C1OC1C3=O (configuration not stated)
[1]
  Activity: 34%
Staphylococcus aureus [2]
  Activity: Active
Staphylococcus aureus [3]
  MIC: 0.5 µg/mL (≈ 1.64 µM)
Staphylococcus aureus [4]
  MIC: 0.5 µg/mL (≈ 1.64 µM)
Staphylococcus aureus [5]
  MIC: 0.5 µg/mL (≈ 1.64 µM)
Staphylococcus aureus [6]
  MIC: 0.5 µg/mL (≈ 1.64 µM)
Escherichia coli
  MIC: 64 µg/mL (≈ 210 µM)
Acinetobacter baumannii
  MIC: 64 µg/mL (≈ 210 µM)
[7]
  Activity: Active
Staphylococcus aureus [8]
  Activity: Active
Staphylococcus aureus [9]
  Activity: Active
Staphylococcus aureus [10]
  Activity: Active
Staphylococcus aureus [11]
  Activity: Active
Staphylococcus aureus [12]
  Activity: Active
Staphylococcus aureus [13]
  Activity: Active
Staphylococcus aureus [14]
  Activity: Active
[15]
  CC50 at 72 h: > 25 µg/mL
